Assay results reported in ChEMBL document CHEMBL5329156, “Discovery and development of novel substituted monohydrazides as potent antifungal agents” (RSC Med Chem, 2023).
Values after ≈ are worked out from the molar mass of the structure shown.

How the values were obtained:
Assay type in all cases: functional
Candida albicans [1] = experiment: Antifungal activity against itraconazole/fluconazole susceptible Candida albicans ATCC MYA-2876 assessed as fungal growth inhibition by double dilution method
Method in brief: (§1)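 Broth microdilution after CLSI M27-A3/M38-A2 with minor modifications. A single colony was grown overnight in YPD at 35 °C with shaking at 200 rpm. Cells were mixed 1:1 with compound (final 0.06-31.3 µg/mL, from DMSO stocks) and incubated 48 h at 35 °C.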

Candida albicans [2] = experiment: Antifungal activity against Candida albicans ATCC 10231 assessed as fungal growth inhibition by double dilution method
Method in brief: (§2)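 Broth microdilution after CLSI M27-A3/M38-A2 with minor changes. Single colony grown overnight in YPD at 35 °C, 200 rpm. Compound final range 0.06-31.3 µg/mL; incubated 48 h at 35 °C.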

Candida albicans [3] = experiment: Antifungal activity against Candida albicans ATCC 64124 assessed as fungal growth inhibition by double dilution method; method in brief: as §1
Aspergillus fumigatus [4] = experiment: Antifungal activity against Aspergillus fumigatus NRRL 6113 assessed as fungal growth inhibition by double dilution method
Aspergillus fumigatus [5] = experiment: Antifungal activity against Aspergillus fumigatus NRRL 163 assessed as fungal growth inhibition by double dilution method
Nakaseomyces glabratus [6] = experiment: Antifungal activity against Candida glabrata ATCC 22019 assessed as fungal growth inhibition by double dilution method; method in brief: as §2
Aspergillus terreus = experiment: Antifungal activity against Aspergillus terreus ATCC MYA-3633 assessed as fungal growth inhibition by double dilution method
Cryptococcus neoformans = experiment: Antifungal activity against Cryptococcus neoformans ATCC MYA-895 assessed as fungal growth inhibition by double dilution method; method in brief: as §2
Candida albicans [7] = experiment: Antifungal activity against itraconazole/fluconazole resistant Candida albicans ATCC 90819 assessed as fungal growth inhibition by double dilution method; method in brief: as §1
Candida albicans [8] = experiment: Antifungal activity against itraconazole/fluconazole resistant Candida albicans ATCC MYA-1003 assessed as fungal growth inhibition by double dilution method; method in brief: as §1
Aspergillus fumigatus [9] = experiment: Antifungal activity against Aspergillus fumigatus NRRL 5109 assessed as fungal growth inhibition by double dilution method
Aspergillus nidulans = experiment: Antifungal activity against Aspergillus nidulans ATCC 38163 assessed as fungal growth inhibition by double dilution method
Aspergillus flavus = experiment: Antifungal activity against Aspergillus flavus ATCC MYA-3631 assessed as fungal growth inhibition by double dilution method
Pichia kudriavzevii [10] = experiment: Antifungal activity against Pichia kudriavzevii ATCC 6258 assessed as fungal growth inhibition by double dilution method; method in brief: as §2
Candida albicans [11] = experiment: Antifungal activity against itraconazole/fluconazole resistant Candida albicans ATCC MYA-1237 assessed as fungal growth inhibition by double dilution method; method in brief: as §1
Candida albicans [12] = experiment: Antifungal activity against itraconazole/fluconazole susceptible Candida albicans ATCC MYA-2310 assessed as fungal growth inhibition by double dilution method; method in brief: as §1
[Candida] auris [13] = Antifungal activity against Candida auris AR Bank # 0384 assessed as fungal growth inhibition by double dilution method; conditions: Candidozyma auris; method in brief: as §2
[Candida] auris [14] = Antifungal activity against Candida auris AR Bank # 0390 assessed as fungal growth inhibition by double dilution method; conditions: Candidozyma auris; method in brief: as §2
Nakaseomyces glabratus [15] = experiment: Antifungal activity against Candida glabrata ATCC 2001 assessed as fungal growth inhibition by double dilution method; method in brief: as §2
[Candida] auris [16] = Antifungal activity against Candida auris AR Bank # 383 assessed as fungal growth inhibition by double dilution method; conditions: Candidozyma auris; method in brief: as §2
[Candida] auris [17] = Antifungal activity against Candida auris AR Bank # 386 assessed as fungal growth inhibition by double dilution method; conditions: Candidozyma auris; method in brief: as §2
Saccharomyces cerevisiae [18] = experiment: Antifungal activity against Saccharomyces cerevisiae AR Bank # 400 assessed as fungal growth inhibition by double dilution method; method in brief: as §2
[Candida] auris [19] = Antifungal activity against Candida auris AR Bank # 387 assessed as fungal growth inhibition by double dilution method; conditions: Candidozyma auris; method in brief: as §2
Clavispora lusitaniae = experiment: Antifungal activity against Clavispora lusitaniae AR Bank # 398 assessed as fungal growth inhibition by double dilution method; method in brief: as §2
Candida duobushaemulonii [20] = experiment: Antifungal activity against Candida duobushaemulonii AR Bank # 394 assessed as fungal growth inhibition by double dilution method; conditions: Candidozyma duobushaemuli; method in brief: as §2
[Candida] auris [21] = Antifungal activity against Candida auris AR Bank # 390 assessed as fungal growth inhibition by double dilution method; conditions: Candidozyma auris; method in brief: as §2
[Candida] haemuloni [22] = Antifungal activity against Candida haemulonii AR Bank # 393 assessed as fungal growth inhibition by double dilution method; conditions: Candidozyma haemuli; method in brief: as §2
Candida duobushaemulonii [23] = experiment: Antifungal activity against Candida duobushaemulonii AR Bank # 391 assessed as fungal growth inhibition by double dilution method; conditions: Candidozyma duobushaemuli; method in brief: as §2
Saccharomyces cerevisiae [24] = experiment: Antifungal activity against Saccharomyces cerevisiae AR Bank # 399 assessed as fungal growth inhibition by double dilution method; method in brief: as §2
[Candida] haemuloni [25] = Antifungal activity against Candida haemulonii AR Bank # 395 assessed as fungal growth inhibition by double dilution method; conditions: Candidozyma haemuli; method in brief: as §2
[Candida] auris [26] = Antifungal activity against Candida auris AR Bank # 381 assessed as fungal growth inhibition by double dilution method; conditions: Candidozyma auris; method in brief: as §2
[Candida] auris [27] = Antifungal activity against Candida auris AR Bank # 388 assessed as fungal growth inhibition by double dilution method; conditions: Candidozyma auris; method in brief: as §2
[Candida] auris [28] = Antifungal activity against Candida auris AR Bank # 385 assessed as fungal growth inhibition by double dilution method; conditions: Candidozyma auris; method in brief: as §2
[Candida] auris [29] = Antifungal activity against Candida auris AR Bank # 382 assessed as fungal growth inhibition by double dilution method; conditions: Candidozyma auris; method in brief: as §2
Kodamaea ohmeri = experiment: Antifungal activity against Kodamaea ohmeri AR Bank # 396 assessed as fungal growth inhibition by double dilution method; method in brief: as §2
[Candida] auris [30] = Antifungal activity against Candida auris AR Bank # 389 assessed as fungal growth inhibition by double dilution method; conditions: Candidozyma auris; method in brief: as §2
Pichia kudriavzevii [31] = experiment: Antifungal activity against Pichia kudriavzevii AR Bank # 397 assessed as fungal growth inhibition by double dilution method; method in brief: as §2
Candida duobushaemulonii [32] = experiment: Antifungal activity against Candida duobushaemulonii AR Bank # 392 assessed as fungal growth inhibition by double dilution method; conditions: Candidozyma duobushaemuli; method in brief: as §2
[Candida] auris [33] = Antifungal activity against Candida auris AR Bank # 384 assessed as fungal growth inhibition by double dilution method; conditions: Candidozyma auris; method in brief: as §2

| SMILES | MIC (Candida albicans [1]) [µg/mL] | MIC (Candida albicans [2]) [µg/mL] | MIC (Candida albicans [3]) [µg/mL] | MIC (Aspergillus fumigatus [4]) [µg/mL] | MIC (Aspergillus fumigatus [5]) [µg/mL] | MIC (Nakaseomyces glabratus [6]) [µg/mL] | MIC (Aspergillus terreus) [µg/mL] | MIC (Cryptococcus neoformans) [µg/mL] | MIC (Candida albicans [7]) [µg/mL] | MIC (Candida albicans [8]) [µg/mL] | MIC (Aspergillus fumigatus [9]) [µg/mL] | MIC (Aspergillus nidulans) [µg/mL] | MIC (Aspergillus flavus) [µg/mL] | MIC (Pichia kudriavzevii [10]) [µg/mL] | MIC (Candida albicans [11]) [µg/mL] | MIC (Candida albicans [12]) [µg/mL] | MIC ([Candida] auris [13]) [µg/mL] | MIC ([Candida] auris [14]) [µg/mL] | MIC (Nakaseomyces glabratus [15]) [µg/mL] | also measured |
| --- | --- | --- | --- | --- | --- | --- | --- | --- | --- | --- | --- | --- | --- | --- | --- | --- | --- | --- | --- | --- |
| O=C(NNc1ccc(F)cc1)c1cccc(F)n1 | 1.95 (≈ 7.82 µM) | 0.24 (≈ 0.963 µM) | 0.98 (≈ 3.93 µM) | 15.6 (≈ 62.6 µM) | 31.3 (≈ 126 µM) | 3.9 (≈ 15.6 µM) | 1.95 (≈ 7.82 µM) | 0.49 (≈ 1.97 µM) | 1.95 (≈ 7.82 µM) | 0.98 (≈ 3.93 µM) | 15.6 (≈ 62.6 µM) | 0.98 (≈ 3.93 µM) | 7.8 (≈ 31.3 µM) | 0.49 (≈ 1.97 µM) | 1.95 (≈ 7.82 µM) | 3.9 (≈ 15.6 µM) | 1.95 (≈ 7.82 µM) | 0.98 (≈ 3.93 µM) | 15.6 (≈ 62.6 µM) | – |
| O=C(NNc1ccc(Cl)cc1)c1cnccn1 | – | – | – | – | – | – | – | – | – | – | – | – | – | – | – | – | – | – | – | MIC ([Candida] auris [16]): 3.9 µg/mL (≈ 15.7 µM); MIC ([Candida] auris [17]): 7.8 µg/mL (≈ 31.4 µM); MIC (Saccharomyces cerevisiae [18]): 3.9 µg/mL (≈ 15.7 µM); MIC ([Candida] auris [19]): 15.6 µg/mL (≈ 62.7 µM); MIC (Clavispora lusitaniae): 3.9 µg/mL (≈ 15.7 µM); MIC (Candida duobushaemulonii [20]): 1.95 µg/mL (≈ 7.84 µM); MIC ([Candida] auris [21]): 3.9 µg/mL (≈ 15.7 µM); MIC ([Candida] haemuloni [22]): 1.95 µg/mL (≈ 7.84 µM); MIC (Candida duobushaemulonii [23]): 1.95 µg/mL (≈ 7.84 µM); MIC (Saccharomyces cerevisiae [24]): 3.9 µg/mL (≈ 15.7 µM); MIC ([Candida] haemuloni [25]): 3.9 µg/mL (≈ 15.7 µM); MIC ([Candida] auris [26]): 7.8 µg/mL (≈ 31.4 µM); MIC ([Candida] auris [27]): 7.8 µg/mL (≈ 31.4 µM); MIC ([Candida] auris [28]): 31.3 µg/mL (≈ 126 µM); MIC ([Candida] auris [29]): 15.6 µg/mL (≈ 62.7 µM); MIC (Kodamaea ohmeri): 1.95 µg/mL (≈ 7.84 µM); MIC ([Candida] auris [30]): 7.8 µg/mL (≈ 31.4 µM); MIC (Pichia kudriavzevii [31]): 3.9 µg/mL (≈ 15.7 µM); MIC (Candida duobushaemulonii [32]): 1.95 µg/mL (≈ 7.84 µM); MIC ([Candida] auris [33]): 1.95 µg/mL (≈ 7.84 µM) |
| O=C(NNc1cccc(F)c1)c1ccc(F)cc1F | 3.9 (≈ 14.6 µM) | 0.24 (≈ 0.902 µM) | 1.95 (≈ 7.32 µM) | > 31.3 | > 31.3 | 3.9 (≈ 14.6 µM) | 1.95 (≈ 7.32 µM) | 1.95 (≈ 7.32 µM) | 7.8 (≈ 29.3 µM) | 1.95 (≈ 7.32 µM) | > 31.3 | 3.9 (≈ 14.6 µM) | > 31.3 | 1.95 (≈ 7.32 µM) | 0.98 (≈ 3.68 µM) | 3.9 (≈ 14.6 µM) | 1.95 (≈ 7.32 µM) | 0.24 (≈ 0.902 µM) | 7.8 (≈ 29.3 µM) | – |
| COc1cccc(NNC(=O)c2ccc(Br)cn2)c1 | 0.98 (≈ 3.04 µM) | 0.98 (≈ 3.04 µM) | 3.9 (≈ 12.1 µM) | > 31.3 | > 31.3 | 1.95 (≈ 6.05 µM) | 1.95 (≈ 6.05 µM) | 0.49 (≈ 1.52 µM) | 1.95 (≈ 6.05 µM) | 3.9 (≈ 12.1 µM) | 15.6 (≈ 48.4 µM) | 3.9 (≈ 12.1 µM) | > 31.3 | 0.24 (≈ 0.745 µM) | 0.98 (≈ 3.04 µM) | 3.9 (≈ 12.1 µM) | 0.98 (≈ 3.04 µM) | 1.95 (≈ 6.05 µM) | 3.9 (≈ 12.1 µM) | – |
| COc1ccc(NNC(=O)c2ccc(F)cc2F)cc1 | 1.95 (≈ 7.01 µM) | 0.98 (≈ 3.52 µM) | 1.95 (≈ 7.01 µM) | > 31.3 | > 31.3 | 7.8 (≈ 28 µM) | 31.3 (≈ 112 µM) | 0.98 (≈ 3.52 µM) | 1.95 (≈ 7.01 µM) | 1.95 (≈ 7.01 µM) | > 31.3 | 1.95 (≈ 7.01 µM) | > 31.3 | 0.98 (≈ 3.52 µM) | 1.95 (≈ 7.01 µM) | 1.95 (≈ 7.01 µM) | 1.95 (≈ 7.01 µM) | 1.95 (≈ 7.01 µM) | 3.9 (≈ 14 µM) | – |
